Measured values from different studies.
Compare with care: the assays were run in different laboratories.
Target: Cyclin-dependent kinase-like 5 (CDKL5, Homo sapiens, UniProt O76039)
Sequence (O76039 1-960, as in one of the studies): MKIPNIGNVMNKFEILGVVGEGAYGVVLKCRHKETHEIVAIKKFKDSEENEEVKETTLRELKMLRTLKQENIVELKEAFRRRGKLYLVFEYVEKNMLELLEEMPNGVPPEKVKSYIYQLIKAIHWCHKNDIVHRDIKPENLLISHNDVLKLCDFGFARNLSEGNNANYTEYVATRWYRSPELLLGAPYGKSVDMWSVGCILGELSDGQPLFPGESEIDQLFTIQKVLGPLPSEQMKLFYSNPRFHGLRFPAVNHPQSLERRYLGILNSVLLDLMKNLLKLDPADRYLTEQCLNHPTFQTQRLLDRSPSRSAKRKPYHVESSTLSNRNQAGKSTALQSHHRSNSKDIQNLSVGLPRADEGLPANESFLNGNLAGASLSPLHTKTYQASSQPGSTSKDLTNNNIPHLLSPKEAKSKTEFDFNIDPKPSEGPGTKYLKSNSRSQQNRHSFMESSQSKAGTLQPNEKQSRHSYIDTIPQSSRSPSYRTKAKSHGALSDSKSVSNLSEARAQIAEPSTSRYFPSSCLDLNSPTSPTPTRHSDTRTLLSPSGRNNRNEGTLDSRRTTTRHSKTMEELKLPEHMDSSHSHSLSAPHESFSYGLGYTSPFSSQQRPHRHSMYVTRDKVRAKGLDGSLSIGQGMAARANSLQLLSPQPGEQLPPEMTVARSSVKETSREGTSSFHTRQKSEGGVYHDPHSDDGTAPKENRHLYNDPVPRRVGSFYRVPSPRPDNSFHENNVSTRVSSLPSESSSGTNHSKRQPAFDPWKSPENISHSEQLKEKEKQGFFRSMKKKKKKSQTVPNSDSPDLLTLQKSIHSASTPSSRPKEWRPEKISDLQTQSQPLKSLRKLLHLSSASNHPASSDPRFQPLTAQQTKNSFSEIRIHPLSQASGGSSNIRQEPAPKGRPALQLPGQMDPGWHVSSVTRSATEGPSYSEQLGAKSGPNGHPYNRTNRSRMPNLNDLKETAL

Compound | observed | method | tested at | remaining binding [%]
Nc1ncc2c(n1)-c1c([nH]c3ccc(C#CC4CC4)cc13)CCCC2 | binding | competition with immobilised ligand | 1 µM | 90
O=C(NCCCN1CCOCC1)c1ccc(Nc2nccc(-c3cc4ccccc4s3)n2)cc1 | binding | competition with immobilised ligand | 1 µM | 40
CC1=C(C#N)C(c2ccc3c(c2)c(NC(=O)c2ccccc2C)nn3C)C(C#N)=C(C)N1 | binding | competition with immobilised ligand | 1 µM | 79
CCN1CCN(Cc2ccc(C(=O)Nc3ccc(C)c(Oc4ccc5c(c4)CC(=O)N5)c3)cc2C(F)(F)F)CC1 | binding | competition with immobilised ligand | 1 µM | 100
COc1cnc(Nc2cccc(S(N)(=O)=O)c2)nc1N1CCN(c2ccccc2)CC1 | binding | competition with immobilised ligand | 1 µM | 72
C[C@@H]1CCN(c2nccc(-c3cnn4ncccc34)n2)C1 | binding |  | 1 µM | 86
O=C(NCCCN1CCOCC1)c1ccc(Nc2ncc(Cl)c(-c3ccc(Cl)s3)n2)cc1 | binding | competition with immobilised ligand | 1 µM | 26
O=C(NCC1CCOCC1)c1n[nH]cc1NC(=O)c1c(F)cccc1F | binding | competition with immobilised ligand | 1 µM | 30
CN(C)c1nccc(-c2cnc3ncccn23)n1 | binding |  | 1 µM | 88
C[C@H](c1ccc(F)cc1)N(Cc1cccc(C(=O)O)c1)C(=O)c1cnc2ccccc2c1 | binding | competition with immobilised ligand | 1 µM | 100
COc1ncc2cc3ccccc3nc2c1C#N | binding | competition with immobilised ligand | 5 µM | 90
F[C@@H]1CCN(c2nccc(-c3cnn4ncccc34)n2)C1 | binding |  | 1 µM | 100
Cc1cnc(Nc2ccc(C(=O)N3CCC(N4CCCC4)CC3)cc2)nc1-c1cc2ccccc2s1 | binding | competition with immobilised ligand | 1 µM | 69
CS(=O)(=O)N1CCCC(NC(=O)[C@H](CCC2CCCCC2)NC(=O)c2ccc(CNc3ncnc4c3nnn4-c3ccccc3)cc2)C1 (stereo partly drawn) | cell-free assay | competition with immobilised ligand | 0.1 µM | 100
N[C@H]1CCN(c2nccc(-c3cnn4ncccc34)n2)C1 | binding |  | 1 µM | 100
CCCCN(CCCC)C(=O)CN1C[C@H](c2cc(OC)c3c(c2)OCO3)[C@@H](C(=O)O)[C@@H]1CC(C)(C)CCC | cell-free assay | competition with immobilised ligand | 1 µM | 71.4
CC1CCCN1c1nccc(-c2cnn3ncccc23)n1 (stereo not drawn) | binding |  | 1 µM | 100
CC(=O)Nc1c(C(C)=O)c(=O)n(C)c2nc(-c3ccc(Cl)cc3Cl)c(-c3ccc(Cl)cc3)cc12 | cell-free assay | competition with immobilised ligand | 1 µM | 100
Cc1cnn2ncc(-c3ccnc(N(C)C)n3)c2c1 | binding |  | 1 µM | 86
COc1cnc(Nc2cccc(S(N)(=O)=O)c2)nc1N1CCN(c2ccccc2)C(=O)C1 | binding | competition with immobilised ligand | 1 µM | 100
O=C(NCc1ncc(C(F)(F)F)cc1Cl)c1ccc2c(c1)C1(CCS(=O)(=O)CC1)[C@H](C1CC1)N2S(=O)(=O)c1ccc(F)cc1 | cell-free assay | competition with immobilised ligand | 1 µM | 78
